The values that follow come from ChEMBL document CHEMBL2406905, “Improving the antibacterial activity and selectivity of an ultra short peptide by hydrophobic and hydrophilic amino acid stretches” (Bioorg Med Chem Lett, 2013).

In data set [1] the test system is Escherichia coli. Description: Antibacterial activity against Escherichia coli ATCC 25922 assessed as appearance of blebs on cell surface at 10 X MIC after 1 min by SEM analysis. In kind it is functional, organism-based. In a few lines: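 Bacterial suspension at OD600 0.1 was exposed to peptide at 10× MIC for 1 min and 60 min. The negative control was 20 mM Tris–HCl buffer. Cell morphology was then examined by scanning electron microscopy.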

A short description of data set [2]: Therapeutic index, ratio of MHC for human RBC to MIC for Staphylococcus aureus ATCC 25923. Particulars: human red blood cells (RBC), read-out: TI. The essentials: (§1)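 Index was calculated as MHC/MIC. MHC was the lowest peptide concentration producing 5% hemolysis of human red blood cells. MIC was the concentration giving >90% inhibition of bacterial growth (OD600) after 24 h at 37 °C in nutrient broth, with bacteria starting at OD600 0.001.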

Data set [3] is described as follows: Therapeutic index, ratio of MHC for human RBC to MIC for Escherichia coli ATCC 25922. As to conditions: human red blood cells (RBC), read-out: TI. The essentials:
as §1

Data set [4] can be described thus: Therapeutic index, ratio of MHC for human RBC to MIC for Salmonella typhi DMST 22842. As to conditions: human red blood cells (RBC), read-out: TI. In a few lines: as §1
Data set [5] in a line: Therapeutic index, ratio of MHC for human RBC to MIC for Staphylococcus epidermidis ATCC 12228. As to conditions: human red blood cells (RBC), read-out: TI. In a few lines: as §1
Data set [6] can be described thus: Hemolytic activity in human RBC at 1 to 91 ug/ml. The format is ADME, cell-based. Particulars: erythrocyte. The essentials: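 Human red blood cells were exposed to peptide. Minimal hemolytic concentration was taken as the lowest peptide concentration producing 5% hemolysis.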
In data set [7] the test system is Staphylococcus epidermidis. Description: Bactericidal activity against Staphylococcus epidermidis ATCC 12228 assessed as reduction in CFU at 23 ug/mL after 48 hrs. In kind it is functional. Set-up: scale not given: the % may be the effect or the level left. The essentials: (§2)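 After the 24 h, 37 °C broth-microdilution exposure (log-phase inoculum at OD600 0.001, peptide in 20 mM Tris–HCl pH 7.4), 5 μL from each well was plated on agar and incubated at 37 °C for 48 h. 100% bactericidal concentration was the concentration giving a 99.9% CFU reduction from the starting inoculum.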

Another data set has as its system Vibrio cholerae non-O1. Description: Antibacterial activity against Vibrio cholerae non-O1 non-O139 assessed as growth inhibition after 24 hrs. In kind it is functional.
For another data set, the system named is Pseudomonas aeruginosa. Description: Antibacterial activity against Pseudomonas aeruginosa ATCC 27853 assessed as growth inhibition after 24 hrs. The format is functional. In a few lines:
(§3)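 Log-phase bacteria adjusted to OD600 0.001 in nutrient broth. Peptide dilutions in 20 mM Tris–HCl pH 7.4 were added; buffer alone served as control. Incubation was 37 °C for 24 h. % inhibition was calculated from the OD600 change (24 h minus time zero) relative to the control change. MIC was the concentration giving >90% growth inhibition.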

Another data set deals with Staphylococcus aureus. Description: Antibacterial activity against Staphylococcus aureus ATCC 25923 assessed as growth inhibition after 24 hrs. In kind it is functional. In a few lines: as §3
Data set [8] deals with Escherichia coli. Kind of data set: Antibacterial activity against Escherichia coli ATCC 25922 assessed as growth inhibition after 24 hrs. In kind it is functional. As to conditions: Escherichia coli, ATCC 25922, 24 h. The essentials:
as §3

Data set [9] has as its system Salmonella typhi. Description: Antibacterial activity against Salmonella typhi DMST 22842 assessed as growth inhibition after 24 hrs. In kind it is functional, Salmonella enterica subsp. enterica serovar Typhi. As to conditions: Salmonella enterica, DMST 22842, 24 h.
The subject of data set [10] is Staphylococcus epidermidis. Description: Antibacterial activity against Staphylococcus epidermidis ATCC 12228 assessed as growth inhibition after 24 hrs. In kind it is functional. Particulars: Staphylococcus epidermidis, ATCC 12228, 24 h. The essentials:
as §3

Data set [11] has as its system Salmonella typhi. Kind of data set: Bactericidal activity against Salmonella typhi DMST 22842 assessed as reduction in CFU at 23 ug/mL after 48 hrs. Details: scale not given: the % may be the effect or the level left. In kind it is functional, Salmonella enterica subsp. enterica serovar Typhi. The essentials:
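Bacteria at OD600 0.001 in nutrient broth were exposed to peptide in 20 mM Tris–HCl (pH 7.4) at 37 °C for 24 h. A sample from each well was then plated on agar and incubated at 37 °C for 48 h. Bactericidal activity was taken as a 99.9% CFU reduction versus the starting inoculum.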

The test system of data set [12] is Escherichia coli. Kind of data set: Bactericidal activity against Escherichia coli ATCC 25922 assessed as reduction in CFU at 11 ug/mL after 48 hrs. Details: scale not given: the % may be the effect or the level left. The format is functional. The essentials: as §2

The source made the active and inactive calls. The calls are words filed in the database; no cut-off is given here.

The MIC90 is the lowest concentration that inhibits either 90% of growth or 90% of the strains tested, depending on the study.

For the substance H-NGVQPKYKWWKWWKKWWW-NH2, in the data set with Escherichia coli [1], the outcome was Active. Moreover, the selectivity ratio is < 0.5 in data set [2], 2 in data set [3], 1 in data set [4] and 1 in data set [5]. The Activity result in [6] is listed as “Toxic”; in data set [7], 100%; with Salmonella typhi [11], 100%; with Escherichia coli [12] it was 100%. The MIC90 result with Vibrio cholerae non-O1 and with Pseudomonas aeruginosa was “inactive” throughout. Besides, in the data set with Staphylococcus aureus, the “growth inhibition (GI)” value is on record as <90%. For the same substance, the MIC90 is > 91 µg/mL in the data set with Staphylococcus aureus (Staphylococcus aureus, ATCC 25923, 24 h); 11 µg/mL in the data set with Escherichia coli [8]; 23 µg/mL in the data set with Salmonella typhi [9]; 23 µg/mL in data set [10].
